Reference: ChEMBL document CHEMBL1121371, “Antihypertensive 5,6-diarylpyridazin-3-ones” (1980)
“And” between values parts separate entries of the source, which are not always exact repeats. Identical values can stand only once.

Key:
Rattus norvegicus [1] = assay: Antihypertensive activity in spontaneously hypertensive rats was measured as average blood pressure at 100 mg/kg, p.o. after 24 hours of postdose; type: functional; settings: route oral
Outline: (§1)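 Spontaneously hypertensive rats aged 12 to 16 weeks, in groups of five with systolic pressure of 170 mmHg or more. Oral dosing as a solution or suspension in 0.25% methylcellulose, 5 mL/kg, with a vehicle control group. Tail-cuff systolic pressure was read predose and 4 and 24 h after each of two doses. Values were compared with predose by Student's t test.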

Rattus norvegicus [2] = assay: Antihypertensive activity in spontaneously hypertensive rats was measured as change in heart rate at 100 mg/kg peroral dose; No significant change is heart rate; type: functional; settings: route oral
Rattus norvegicus [3] = assay: Antihypertensive activity in spontaneously hypertensive rats was measured as average blood pressure at 100 mg/kg, p.o. after 4 hours of postdose; type: functional; settings: route oral; outline: as §1
Rattus norvegicus [4] = assay: Antihypertensive activity in spontaneously hypertensive rats was measured as average blood pressure at 100 mg/kg, p.o. after 4 hours of postdose-2; type: functional; settings: route oral; outline: as §1
Rattus norvegicus [5] = assay: Antihypertensive activity in spontaneously hypertensive rats was measured as average blood pressure at 100 mg/kg, po after 24 hours of postdose-2; type: functional; outline: as §1
Rattus norvegicus [6] = assay: Antihypertensive activity in spontaneously hypertensive rats was measured as average blood pressure at 100 mg/kg, p.o. before predose; type: functional; settings: route oral; outline: as §1
Rattus norvegicus [7] = assay: Antihypertensive activity in spontaneously hypertensive rats was measured as average blood pressure at 75 mg/kg, p.o. before predose; type: functional; settings: route oral
Rattus norvegicus [8] = assay: Antihypertensive activity in spontaneously hypertensive rats was measured as average blood pressure at 75 mg/kg, p.o. after 4 hours of postdose-2; type: functional; settings: route oral
Rattus norvegicus [9] = assay: Antihypertensive activity in spontaneously hypertensive rats was measured as average blood pressure at 75 mg/kg, p.o. after 24 hours of postdose-1; type: functional; settings: route oral
Rattus norvegicus [10] = assay: Antihypertensive activity in spontaneously hypertensive rats was measured as average blood pressure at 75 mg/kg, po after 4 hours of postdose-1.; type: functional
Rattus norvegicus [11] = assay: Antihypertensive activity in spontaneously hypertensive rats was measured as average blood pressure at 75 mg/kg, p.o. after 24 hours of postdose-2; type: functional; settings: route oral
Rattus norvegicus [12] = assay: Antihypertensive activity in spontaneously hypertensive rats was measured as average blood pressure at 25 mg/kg, p.o. after 24 hours of postdose-2; type: functional; settings: route oral; outline: as §1
Rattus norvegicus [13] = assay: Antihypertensive activity in spontaneously hypertensive rats was measured as average blood pressure at 25 mg/kg, p.o. after 24 hours of postdose-1; type: functional; settings: route oral; outline: as §1
Rattus norvegicus [14] = assay: Antihypertensive activity in spontaneously hypertensive rats was measured as average blood pressure at 25 mg/kg, p.o. before predose; type: functional; settings: route oral; outline: as §1
Rattus norvegicus [15] = assay: Antihypertensive activity in spontaneously hypertensive rats was measured as average blood pressure at 25 mg/kg, p.o. after 4 hours of postdose-2; type: functional; settings: route oral; outline: as §1
Rattus norvegicus [16] = assay: Antihypertensive activity in spontaneously hypertensive rats was measured as average blood pressure at 25 mg/kg, p.o. after 4 hours of postdose-1.; type: functional; settings: route oral; outline: as §1
Rattus norvegicus [17] = organism: Rattus norvegicus; assay: Antihypertensive activity in spontaneously hypertensive rats was measured; (+)=Increased heart rate; type: functional, organism-based
Rattus norvegicus [18] = assay: Antihypertensive activity in spontaneously hypertensive rats was measured as average blood pressure at 100 mg/kg, p.o. after 24 hours of postdose-1.; type: functional; settings: route oral; outline: as §1
Rattus norvegicus [19] = assay: Antihypertensive activity in spontaneously hypertensive rats was measured as average blood pressure at 100 mg/kg, p.o. after 4 hours of postdose-1; type: functional; settings: route oral; outline: as §1
Rattus norvegicus [20] = assay: Antihypertensive activity in DOCA hypertensive rats was measured as average blood pressure at 25 mg/kg, p.o. after 24 hours of postdose-1; settings: route oral
Rattus norvegicus [21] = assay: Antihypertensive activity in DOCA hypertensive rats was measured as average blood pressure at 25 mg/kg, po before predose
Rattus norvegicus [22] = assay: Antihypertensive activity in spontaneously hypertensive rats was measured as average blood pressure at 30 mg/kg, p.o. after 24 hours of postdose-1; type: functional; settings: route oral; outline: as §1
Rattus norvegicus [23] = assay: Antihypertensive activity in DOCA hypertensive rats was measured as average blood pressure at 25 mg/kg, p.o. after 24 hours of postdose-2; settings: route oral
Rattus norvegicus [24] = assay: Antihypertensive activity in spontaneously hypertensive rats was measured as average blood pressure at 30 mg/kg, p.o. after 24 hours of postdose-2; type: functional; settings: route oral; outline: as §1
Rattus norvegicus [25] = assay: Antihypertensive activity in spontaneously hypertensive rats was measured as average blood pressure at 10 mg/kg, p.o. after 4 hours of postdose-1.; type: functional; settings: route oral; outline: as §1
Rattus norvegicus [26] = assay: Antihypertensive activity in DOCA hypertensive rats was measured as average blood pressure at 10 mg/kg, p.o. after 24 hours of postdose-1; settings: route oral
Rattus norvegicus [27] = assay: Antihypertensive activity in […] hypertensive rats was measured as average blood pressure at 100 mg/kg, po after 4 hours of postdose-2; type: functional
Rattus norvegicus [28] = assay: Antihypertensive activity in spontaneously hypertensive rats was measured as increase in heart rate at 30 mg/kg peroral dose; (+)=Increased heart rate; type: functional, organism-based; design: dose 30 mg/kg
Rattus norvegicus [29] = assay: Antihypertensive activity in […] hypertensive rats was measured as average blood pressure at 100 mg/kg, p.o. before predose; type: functional; settings: route oral
Rattus norvegicus [30] = assay: Antihypertensive activity in […] hypertensive rats was measured as average blood pressure at 100 mg/kg, p.o. after 4 hours of postdose-1; type: functional; settings: route oral
Rattus norvegicus [31] = assay: Antihypertensive activity in […] hypertensive rats was measured as average blood pressure at 50 mg/kg, p.o. after 24 hours of postdose-1; type: functional; settings: route oral
Rattus norvegicus [32] = assay: Antihypertensive activity in spontaneously hypertensive rats was measured as average blood pressure at 10 mg/kg, p.o. after 4 hours of postdose-2; type: functional; settings: route oral; outline: as §1
Rattus norvegicus [33] = assay: Antihypertensive activity in […] hypertensive rats was measured as average blood pressure at 50 mg/kg, p.o. after 4 hours of postdose-2; type: functional; settings: route oral
Rattus norvegicus [34] = assay: Antihypertensive activity in spontaneously hypertensive rats was measured as increase in heart rate at 10 mg/kg peroral dose; (+)=Increased heart rate; type: functional, organism-based; design: dose 10 mg/kg
Rattus norvegicus [35] = assay: Antihypertensive activity in DOCA hypertensive rats was measured as average blood pressure at 25 mg/kg, p.o. after 4 hours of postdose-2; settings: route oral
Rattus norvegicus [36] = assay: Antihypertensive activity in DOCA hypertensive rats was measured as average blood pressure at 10 mg/kg, p.o. before predose; settings: route oral
Rattus norvegicus [37] = assay: Antihypertensive activity in […] hypertensive rats was measured as average blood pressure at 50 mg/kg, p.o. after 24 hours of postdose-2; type: functional; settings: route oral
Rattus norvegicus [38] = assay: Antihypertensive activity in spontaneously hypertensive rats was measured as average blood pressure at 30 mg/kg, p.o. after 4 hours of postdose-2; type: functional; settings: route oral; outline: as §1
Rattus norvegicus [39] = assay: Antihypertensive activity in spontaneously hypertensive rats was measured as average blood pressure at 10 mg/kg, p.o. after 24 hours of postdose-2; type: functional; settings: route oral; outline: as §1
Rattus norvegicus [40] = assay: Antihypertensive activity in […] hypertensive rats was measured as average blood pressure at 50 mg/kg, p.o. after 4 hours of postdose-1; type: functional; settings: route oral
Rattus norvegicus [41] = assay: Antihypertensive activity in […] hypertensive rats was measured as average blood pressure at 50 mg/kg, p.o. before predose; type: functional; settings: route oral
Rattus norvegicus [42] = assay: Antihypertensive activity in DOCA hypertensive rats was measured as average blood pressure at 10 mg/kg, p.o. after 24 hours of postdose-2; settings: route oral
Rattus norvegicus [43] = assay: Antihypertensive activity in […] hypertensive rats was measured as average blood pressure at 100 mg/kg, p.o. after 24 hours of postdose-1; type: functional; settings: route oral
Rattus norvegicus [44] = assay: Antihypertensive activity in spontaneously hypertensive rats was measured as increase in heart rate at 100 mg/kg peroral dose; (+)=Increased heart rate; type: functional, organism-based; design: dose 100 mg/kg
Rattus norvegicus [45] = assay: Antihypertensive activity in DOCA hypertensive rats was measured as average blood pressure at 10 mg/kg, p.o. after 4 hours of postdose-2; settings: route oral
Rattus norvegicus [46] = assay: Antihypertensive activity in DOCA hypertensive rats was measured as average blood pressure at 10 mg/kg, p.o. after 4 hours of postdose-1.; settings: route oral
Rattus norvegicus [47] = assay: Antihypertensive activity in spontaneously hypertensive rats was measured as average blood pressure at 10 mg/kg, p.o. before predose; type: functional; settings: route oral; outline: as §1
Rattus norvegicus [48] = assay: Antihypertensive activity in […] hypertensive rats was measured as average blood pressure at 100 mg/kg, p.o. after 24 hours of postdose-2; type: functional; settings: route oral
Rattus norvegicus [49] = assay: Antihypertensive activity in […] hypertensive rats was measured as average blood pressure at 100 mg/kg, p.o. after 4 hours of postdose-1.; type: functional; settings: route oral
Rattus norvegicus [50] = assay: Antihypertensive activity in spontaneously hypertensive rats was measured as average blood pressure at 30 mg/kg, po after 4 hours of postdose-1.; type: functional; outline: as §1
Rattus norvegicus [51] = assay: Antihypertensive activity in spontaneously hypertensive rats was measured as average blood pressure at 10 mg/kg, p.o. after 24 hours of postdose-1; type: functional; settings: route oral; outline: as §1
Rattus norvegicus [52] = assay: Antihypertensive activity in spontaneously hypertensive rats was measured as average blood pressure at 30 mg/kg, p.o. before predose; type: functional; settings: route oral; outline: as §1

N#Cc1c(O)nnc(-c2ccc(Cl)cc2)c1-c1ccc(Cl)cc1 gave a BP (Rattus norvegicus [1]) of 177 mmHg, a Heart rate (Rattus norvegicus [2]) of 0 and a BP (Rattus norvegicus [3]) of 171 mmHg. The BP (Rattus norvegicus [4]) was 173 mmHg, the BP (Rattus norvegicus [5]) was 175 mmHg and the BP (Rattus norvegicus [6]) was 205 mmHg.

For CC(=O)c1c(-c2ccccc2)c(-c2ccccc2)nn(CCO)c1=O, the BP (Rattus norvegicus [7]) was 200 mmHg, the BP (Rattus norvegicus [8]) was 164 mmHg and the BP (Rattus norvegicus [9]) was 163 mmHg. For the same compound, the BP (Rattus norvegicus [10]) was 181 mmHg and the BP (Rattus norvegicus [11]) was 176 mmHg.

For Br.CC(=O)c1c(-c2ccc(Cl)cc2)c(-c2ccc(Cl)cc2)nn(CCN)c1=O, the BP (Rattus norvegicus [12]) was 183 mmHg, the BP (Rattus norvegicus [13]) was 162 mmHg and the BP (Rattus norvegicus [14]) was 194 mmHg. The BP (Rattus norvegicus [15]) was 177 mmHg and the BP (Rattus norvegicus [16]) was 184 mmHg.

In the case of O=c1c(-c2ccccc2)c(-c2ccccc2)c(-c2ccccc2)nn1CCO, the Heart rate (Rattus norvegicus [17]) was “Increased heart rate”, the BP (Rattus norvegicus [18]) was 187 mmHg and the BP (Rattus norvegicus [19]) was 173 mmHg. It also gave a BP (Rattus norvegicus [4]) of 176 mmHg, a BP (Rattus norvegicus [5]) of 188 mmHg and a BP (Rattus norvegicus [6]) of 200 mmHg.

CC(=O)c1c(-c2ccc(Cl)cc2)c(-c2ccc(Cl)cc2)nn(CCO)c1=O was tested, and the BP (Rattus norvegicus [20]) was 191 mmHg, the BP (Rattus norvegicus [21]) was 235 mmHg and the BP (Rattus norvegicus [22]) was 192 mmHg. For the same compound, the BP (Rattus norvegicus [23]) was 208 mmHg, the BP (Rattus norvegicus [24]) was 206 mmHg and the BP (Rattus norvegicus [25]) was 187 mmHg. For the same compound, the BP (Rattus norvegicus [26]) was 192 mmHg, the BP (Rattus norvegicus [27]) was 164 mmHg and 127 mmHg and the Heart rate (Rattus norvegicus [28]) was “Increased heart rate”. For the same compound, the BP (Rattus norvegicus [29]) was 222 mmHg and 125 mmHg, the BP (Rattus norvegicus [30]) was 169 mmHg and the BP (Rattus norvegicus [31]) was 184 mmHg. For the same compound, the BP (Rattus norvegicus [32]) was 191 mmHg, the BP (Rattus norvegicus [33]) was 182 mmHg and the Heart rate (Rattus norvegicus [34]) was “Increased heart rate”. The BP (Rattus norvegicus [35]) was 188 mmHg, the BP (Rattus norvegicus [18]) was 185 mmHg and the BP (Rattus norvegicus [36]) was 224 mmHg. For the same compound, the BP (Rattus norvegicus [37]) was 213 mmHg, the BP (Rattus norvegicus [38]) was 164 mmHg and the BP (Rattus norvegicus [39]) was 197 mmHg. The BP (Rattus norvegicus [40]) was 171 mmHg, the BP (Rattus norvegicus [3]) was 173 mmHg and the BP (Rattus norvegicus [41]) was 224 mmHg. For the same compound, the BP (Rattus norvegicus [42]) was 210 mmHg, the BP (Rattus norvegicus [43]) was 178 mmHg and 125 mmHg and the BP (Rattus norvegicus [4]) was 174 mmHg. For the same compound, the BP (Rattus norvegicus [5]) was 193 mmHg, the Heart rate (Rattus norvegicus [44]) was “Increased heart rate” and the BP (Rattus norvegicus [45]) was 188 mmHg. The BP (Rattus norvegicus [46]) was 191 mmHg, the BP (Rattus norvegicus [6]) was 218 mmHg and the BP (Rattus norvegicus [47]) was 202 mmHg. The BP (Rattus norvegicus [48]) was 195 mmHg and 130 mmHg, the BP (Rattus norvegicus [49]) was 123 mmHg and the BP (Rattus norvegicus [50]) was 200 mmHg. The BP (Rattus norvegicus [51]) was 203 mmHg and the BP (Rattus norvegicus [52]) was 213 mmHg.
